Values joined by “and” are separate entries in the source; they are usually repeats but may differ in a detail not shown here. Equal values may be shown once.
System: HEK-293T
Test: Multiplex assay against HEK293T
Assay type: toxicity, cell-based
Details: human
Outline: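 Tubulin, mitochondrial-mass and membrane-permeability phenotypes are per cents of healthy-nucleus cells. Cells were gated by CellPathfinder machine learning into Hoechst high-intensity objects or normal cells, normal cells into healthy, pyknosed or fragmented nuclei, and pyknosed cells into mitotic or apoptotic. Before that, live cells stained at seeding with Hoechst33342, BioTracker Green Microtubule Cytoskeleton Dye, MitoTracker Red and Annexin V Alexa Fluor 680 were imaged on a CQ1 microscope at 37°C and 5% CO2 after compound addition.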

[1] = 12 h, 1 µM, compound concentration 1 uM
[2] = 12 h, 10 µM, compound concentration 10 uM
[3] = 24 h, 1 µM, compound concentration 1 uM
[4] = 24 h, 10 µM, compound concentration 10 uM
[5] = 48 h, 1 µM, compound concentration 1 uM
[6] = 48 h, 10 µM, compound concentration 10 uM

CC(C)COc1ccc(CNC(=O)N(Cc2ccc(F)cc2)C2CCN(C)CC2)cc1 [PIMAVANSERIN]
Population Apoptotic (%) [1]: 39% and 54% | Population Fragmented Nuclei (%) [1]: 5% and 7% | Population Healthy Nuclei (%) [1]: 82% and 74% | Population Hoechst High Intensity Objects (%) [1]: 6% and 11% | Population Membrane Permeable-Phenotype (%) [1]: 0% | Population Mitochondria Different-Phenotype (%) [1]: 50% and 68% | Population Mitotic Cells (%) [1]: 60% and 46% | Population Normal (%) [1]: 93% and 88% | Population Pyknosed Nuclei (%) [1]: 11% and 18% | Population Tubulin-Different-Phenotype (%) [1]: 49% and 35% | Total Cell Count [1]: 430 and 311 | Population Apoptotic (%) [2]: 62% and 79% | Population Fragmented Nuclei (%) [2]: 10% and 7% | Population Healthy Nuclei (%) [2]: 60% and 64% | Population Hoechst High Intensity Objects (%) [2]: 19% and 25% | Population Membrane Permeable-Phenotype (%) [2]: 0% | Population Mitochondria Different-Phenotype (%) [2]: 89% and 87% | Population Mitotic Cells (%) [2]: 37% and 20% | Population Normal (%) [2]: 80% and 74% | Population Pyknosed Nuclei (%) [2]: 28% and 27% | Population Tubulin-Different-Phenotype (%) [2]: 81% and 66% | Total Cell Count [2]: 285 and 237 | Population Apoptotic (%) [3]: 33% and 48% | Population Fragmented Nuclei (%) [3]: 9% and 4% | Population Healthy Nuclei (%) [3]: 77% and 82% | Population Hoechst High Intensity Objects (%) [3]: 6% and 8% | Population Membrane Permeable-Phenotype (%) [3]: 2% and 0% | Population Mitochondria Different-Phenotype (%) [3]: 42% and 55% | Population Mitotic Cells (%) [3]: 66% and 51% | Population Normal (%) [3]: 93% and 91% | Population Pyknosed Nuclei (%) [3]: 13% and 12% | Population Tubulin-Different-Phenotype (%) [3]: 40% and 30% | Total Cell Count [3]: 553 and 394 | Population Apoptotic (%) [4]: 81% and 84% | Population Fragmented Nuclei (%) [4]: 10% and 12% | Population Healthy Nuclei (%) [4]: 57% and 54% | Population Hoechst High Intensity Objects (%) [4]: 27% and 34% | Population Membrane Permeable-Phenotype (%) [4]: 0% | Population Mitochondria Different-Phenotype (%) [4]: 94% and 100% | Population Mitotic Cells (%) [4]: 18% and 15% | Population Normal (%) [4]: 72% and 65% | Population Pyknosed Nuclei (%) [4]: 31% and 32% | Population Tubulin-Different-Phenotype (%) [4]: 77% and 69% | Total Cell Count [4]: 285 and 215 | Population Apoptotic (%) [5]: 27% and 48% | Population Fragmented Nuclei (%) [5]: 13% and 9% | Population Healthy Nuclei (%) [5]: 77% and 84% | Population Hoechst High Intensity Objects (%) [5]: 5% | Population Membrane Permeable-Phenotype (%) [5]: 1% and 0% | Population Mitochondria Different-Phenotype (%) [5]: 31% and 33% | Population Mitotic Cells (%) [5]: 72% and 51% | Population Normal (%) [5]: 94% | Population Pyknosed Nuclei (%) [5]: 8% and 6% | Population Tubulin-Different-Phenotype (%) [5]: 33% and 21% | Total Cell Count [5]: 869 and 601 | Population Apoptotic (%) [6]: 75% and 61% | Population Fragmented Nuclei (%) [6]: 29% and 31% | Population Healthy Nuclei (%) [6]: 30% | Population Hoechst High Intensity Objects (%) [6]: 52% and 60% | Population Membrane Permeable-Phenotype (%) [6]: 0% | Population Mitochondria Different-Phenotype (%) [6]: 88% and 92% | Population Mitotic Cells (%) [6]: 24% and 38% | Population Normal (%) [6]: 47% and 40% | Population Pyknosed Nuclei (%) [6]: 40% and 37% | Population Tubulin-Different-Phenotype (%) [6]: 58% and 64% | Total Cell Count [6]: 235 and 205

COc1ccc(-n2c(C)c([N+](=O)[O-])c3ccc(O)cc32)cc1
Population Apoptotic (%) [1]: 6.21% and 10.43% | Population Fragmented Nuclei (%) [1]: 1.16% and 7.69% | Population Hoechst High Intensity Objects (%) [1]: 0% | Population Membrane Permeable-Phenotype (%) [1]: 1.02% and 0% | Population Mitochondria Different-Phenotype (%) [1]: 36.04% and 17.65% | Population Mitotic Cells (%) [1]: 93.79% and 89.57% | Population Normal (%) [1]: 100% | Population Pyknosed Nuclei (%) [1]: 41.91% and 80.42% | Total Cell Count [1]: 346 and 143 | Population Apoptotic (%) [2]: 9.49% and 17.86% | Population Fragmented Nuclei (%) [2]: 2.91% and 1.47% | Population Hoechst High Intensity Objects (%) [2]: 0.24% and 0.73% | Population Membrane Permeable-Phenotype (%) [2]: 0.41% and 0% | Population Mitochondria Different-Phenotype (%) [2]: 38.27% and 18.18% | Population Mitotic Cells (%) [2]: 90.51% and 82.14% | Population Normal (%) [2]: 99.76% and 99.27% | Population Pyknosed Nuclei (%) [2]: 38.26% and 82.35% | Population Apoptotic (%) [3]: 11.43% and 19% | Population Fragmented Nuclei (%) [3]: 1.47% and 4.73% | Population Healthy Nuclei (%) [3]: 72.84% and 27.7% | Population Hoechst High Intensity Objects (%) [3]: 0% | Population Membrane Permeable-Phenotype (%) [3]: 0.76% and 2.44% | Population Mitochondria Different-Phenotype (%) [3]: 19.9% and 19.51% | Population Mitotic Cells (%) [3]: 88.57% and 81% | Population Normal (%) [3]: 100% | Population Pyknosed Nuclei (%) [3]: 25.69% and 67.57% | Population Apoptotic (%) [4]: 20% and 19.35% | Population Fragmented Nuclei (%) [4]: 2.53% and 2.65% | Population Healthy Nuclei (%) [4]: 71.03% and 35.76% | Population Hoechst High Intensity Objects (%) [4]: 0% and 0.66% | Population Membrane Permeable-Phenotype (%) [4]: 0.97% and 1.85% | Population Mitochondria Different-Phenotype (%) [4]: 27.18% and 12.96% | Population Mitotic Cells (%) [4]: 80% and 80.65% | Population Normal (%) [4]: 100% and 99.34% | Population Pyknosed Nuclei (%) [4]: 26.44% and 61.59% | Population Tubulin-Different-Phenotype (%) [4]: 27.51% and 11.11% | Total Cell Count [4]: 435 and 152 | Population Apoptotic (%) [5]: 9.35% and 22.41% | Population Fragmented Nuclei (%) [5]: 2.61% and 2.72% | Population Healthy Nuclei (%) [5]: 87.04% and 65.76% | Population Hoechst High Intensity Objects (%) [5]: 0.1% and 0% | Population Membrane Permeable-Phenotype (%) [5]: 3.78% and 1.65% | Population Mitochondria Different-Phenotype (%) [5]: 21% and 23.97% | Population Mitotic Cells (%) [5]: 90.65% and 77.59% | Population Normal (%) [5]: 99.9% and 100% | Population Apoptotic (%) [6]: 17.07% and 21.57% | Population Fragmented Nuclei (%) [6]: 3.71% and 2.48% | Population Healthy Nuclei (%) [6]: 84.59% and 65.84% | Population Hoechst High Intensity Objects (%) [6]: 0.14% and 0% | Population Membrane Permeable-Phenotype (%) [6]: 5.23% and 1.89% | Population Mitochondria Different-Phenotype (%) [6]: 33.9% and 25.47% | Population Mitotic Cells (%) [6]: 82.93% and 78.43% | Population Normal (%) [6]: 99.86% and 100% | Population Pyknosed Nuclei (%) [6]: 11.7% and 31.68%

Reference: ChEMBL document CHEMBL5724801, “EUbOPEN Chemogenomics Library - Multiplex” (2024)
